Compounds with a hit are over-represented: about 3.5% of the library has one in this group of screens.
MrgX1 PAM: allosterically activates human MrgX1 receptor signaling; MrgX1-HEK293, Fluo-4 calcium flux, FDSS; active compounds read high; Q96LB2; actives 0.63% (n = 310,000); B-score at 10 µM;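 active = plate-corrected calcium response at least 3 library SD above typical, normal starting fluorescence, not activating the receptor alone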;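 also: compound read alongside a low EC10 to EC30 dose of BAM8-22 agonist; peak minus trough fluorescence over baseline measured at the second addition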
Target sequence (Q96LB2 whole entry, looked up): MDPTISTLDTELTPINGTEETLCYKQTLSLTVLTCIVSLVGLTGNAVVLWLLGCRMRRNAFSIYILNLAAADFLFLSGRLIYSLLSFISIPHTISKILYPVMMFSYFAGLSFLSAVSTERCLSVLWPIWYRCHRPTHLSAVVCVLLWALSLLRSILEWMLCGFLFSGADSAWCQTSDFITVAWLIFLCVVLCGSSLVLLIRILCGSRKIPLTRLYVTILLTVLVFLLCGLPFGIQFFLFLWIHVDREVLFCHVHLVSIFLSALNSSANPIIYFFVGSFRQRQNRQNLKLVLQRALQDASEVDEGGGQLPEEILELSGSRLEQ
RGS4 pot: RGS4 potentiation or activation. B-score at 10 µM. actives 0.92% (n = 310,000). HEK293 M3R/inducible RGS4, carbachol calcium flux Fluo4; active compounds read low. AID 463111;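 active = B-score of the integrated calcium signal more than 4 SD below the library mean, with starting fluorescence not abnormally high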;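 also: negative B-score means reduced calcium response which marks RGS4 activation or potentiation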
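Test system: HEK293 cells with stable M3R and inducible RGS4; also added: carbachol at ECmax as muscarinic agonist stimulus; schedule: dye loading 30 min 37 °C, buffer rest 30 min RT; technique: kinetic calcium fluorescence imaging with Fluo4-AM dye, 2 µM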
RGS4 inh: inhibitors of human RGS4; P49798; HEK293 M3R/RGS4 inducible, Fluo-4 calcium flux; active compounds read high; triggered by carbachol at its EC20; B-score at 10 µM; actives 0.45% (n = 310,000); AID 463165;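 active = B-score, a plate-corrected calcium signal, over three deviations above library mean, with baseline fluorescence within five deviations of library mean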;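 also: RGS4 expression induced by doxycycline in cells with stable M3 receptor; B-score is computed from the integrated fluorescence ratio over baseline after carbachol; higher B-score means a larger calcium signal and so more RGS4 inhibition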
Target sequence (P49798 whole entry, looked up): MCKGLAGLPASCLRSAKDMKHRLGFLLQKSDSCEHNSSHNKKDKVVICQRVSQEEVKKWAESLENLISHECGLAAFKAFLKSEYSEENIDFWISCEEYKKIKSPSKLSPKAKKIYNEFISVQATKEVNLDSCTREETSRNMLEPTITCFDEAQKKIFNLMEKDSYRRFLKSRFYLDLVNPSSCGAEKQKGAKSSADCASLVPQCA
MrgX1 agonist: activates human MrgX1 receptor signaling; Q96LB2; MrgX1-HEK293 cells, Fluo-4 calcium fluorescence, agonist mode; active compounds read high; B-score at 10 µM; actives 0.44% (n = 310,000); AID 588627;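 active = calcium response B-score plate-corrected fluorescence ratio at least 3 library SD, with starting fluorescence B-score inside 5 SD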
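System: HEK293 cells stably expressing human MrgX1 receptor; Dosing: test compound in the initial addition of three; Schedule: overnight plating, then 30 min 37 °C plus 30 min room-temperature dye loading; Detection: kinetic calcium dye fluorescence, Fluo-4 NW; Controls: per-plate positive and negative controls for Z′ factor.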
MrgX1 antagonist: antagonists of human MrgX1 receptor. Q96LB2. MRGX1-HEK293 calcium flux, Fluo-4, BAM8-22 antagonism; active compounds read low. B-score at 10 µM. actives 1.3% (n = 310,000). AID 588676;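 active = calcium-response B-score plate-corrected more than 3 library SD below zero, starting fluorescence within 5 deviations, no agonist response on first addition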;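 also: peak minus trough fluorescence over baseline after final BAM8-22 challenge near maximal dose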
RGS4 act valid: RGS4 activation, validation assay; shares compounds with RGS4 pot; HEK293 M3R/RGS4 inducible, carbachol calcium flux Fluo4; inhibition, % at 10 µM; actives 89% (n = 1,100);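 active = inhibition above 3 SD of the buffer control wells, cut at about 41% in these data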;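 also: signal is the integrated peak-minus-minimum Fluo4 fluorescence over baseline ratio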
M3R Ca counter: activity in cells without induced RGS4 expression; AID 602283; HEK293 M3R non-induced RGS4, Fluo4 calcium flux; after carbachol challenge at its EC90; actives 82% (n = 1,100); inhibition, % at 10 µM; shares compounds with RGS4 pot;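 active = inhibition exceeding 3 SD of buffer-only control wells, cut at about 26% in these data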;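 also: percent drop in integrated peak-minus-baseline over baseline Fluo4 ratio after carbachol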
Large screens that a line does not name were inactive (follow-up assays come after a bar, where shown).

COc1ccc(-c2cc(-c3ccccc3)c(C#N)c(SCC(=O)O)n2)cc1	none
C=CCn1c(SCC(=O)N2CCc3ccccc3C2)nc2sc(C)c(C)c2c1=O	RGS4 pot -7.89 | RGS4 act valid 85.0 | M3R Ca counter 58.3
COc1ccccc1OCC(=O)Nc1ccc(NC(=O)COc2ccccc2OC)cc1	none
COc1ccc(-c2csc(NC(=O)CSc3nc(C)cs3)n2)cc1	none
C/C(=N\NC(=O)c1ccc(Br)cc1)c1cccc(NC(=O)c2cccnc2)c1	none
CCN1CCN(CCCNC(=O)c2ccc3c(Cl)c4c(nc3c2)CCCC4)CC1	RGS4 pot -8.56 | RGS4 act valid 81.5 | M3R Ca counter 49.8
Cc1c(NC(=O)c2ccccc2NC(=O)c2ccccc2)cccc1C(=O)O	none
OC(CN1CCOCC1)Cn1c2ccccc2c2ccccc21 (centres undefined)	none
Cc1cccc(OCC(=O)NCCNC(=O)c2ccccn2)c1	none
CCC(=O)N1CCc2cc(S(=O)(=O)NCCC(=O)N3CCN(c4cccc(C)c4)C(C)C3)ccc21 (centres undefined)	RGS4 pot -8.6 | RGS4 act valid 64 | M3R Ca counter 84
O=C(NCCc1ccccc1)c1cc(S(=O)(=O)N2CCCC2)ccc1F	none
Cc1ccccc1OCc1nnc(SCc2nc3ccccc3c(=O)[nH]2)n1C	none
Cc1ccc(C(=O)N2CCN(c3ccc(NC(=O)COc4ccccc4C)cc3)CC2)cc1	RGS4 pot -8.39 | RGS4 act valid 61.0 | M3R Ca counter 39.3
Nc1ncc(Br)cc1S(=O)(=O)NCCC(=O)N1CCN(c2ccccn2)CC1	RGS4 pot -8.7 | RGS4 act valid 75 | M3R Ca counter 84
COc1cccc(CNc2ccc3c(c2)ncn3C(C)C)c1OC	none
C=CCSC(=C(C#N)C#N)c1cc2c([nH]1)CCCC2	RGS4 pot -9.2 | RGS4 act valid 89.5 | M3R Ca counter 31.8
COc1ccccc1OCc1ccc(C(=O)N/N=C/c2ccco2)cc1	none
CC1=C(C(=O)Nc2ccccc2)C2(CCCCC2)C(C#N)=C(SCC(N)=O)N1	none
CC1CCN(c2ccccc2NC(=O)c2ccc(Br)o2)CC1	RGS4 pot -9.4 | RGS4 act valid 54.0 | M3R Ca counter inactive
CCN(CC)CCNC(=O)c1ccc2c(=O)n(C3CCCC3)c(=S)[nH]c2c1	RGS4 pot -8.4 | RGS4 act valid 92 | M3R Ca counter 73
CCc1nc2ccccc2c(C(=O)OCC(=O)Nc2cccc(S(=O)(=O)NC3=NCCCCC3)c2)c1C	RGS4 pot -7.7 | RGS4 act valid 64 | M3R Ca counter inactive
CC(C)CN(C(=O)c1cccc(Cl)c1)c1c(N)n(CC(C)C)c(=O)[nH]c1=O	none
COc1ccc(/C=C2\SC(=O)N(CCc3nnc(N)s3)C2=O)cc1	none
Cc1ccc(Nc2nc(Cl)nc(NC(C)(C)C)n2)cc1	RGS4 pot -8.2 | RGS4 act valid 71 | M3R Ca counter 39
O=C1CCc2ccc(OCCCCN3CCN(c4cccc(Cl)c4Cl)CC3)cc2N1	RGS4 pot -9.17 | RGS4 act valid 79.0 | M3R Ca counter 65.3
COc1cccc(NC(=O)c2ccc3c(c2)N(CC(=O)N2CCOCC2)C(=O)C(C)(C)O3)c1	none
O=C(NC1CCCC1)c1cc2nc(-c3ccccc3)cc(-c3ccccc3)n2n1	RGS4 pot -7.7 | RGS4 act valid 82 | M3R Ca counter 84
CN(CC(=O)Nc1cccc(F)c1)C(=O)Cc1n[nH]c(=O)c2ccccc12	none
COC(=O)c1cc2ccsc2n1Cc1nc(-c2ccc(OC)cc2)oc1C	RGS4 pot -11 | RGS4 act valid 92 | M3R Ca counter 79
CC(C)c1ccc(CN2CCC(Oc3ccc(C(=O)N4CCCC4)cc3)CC2)cc1	RGS4 pot -9.1 | RGS4 act valid 92 | M3R Ca counter 63
CC1(C)CC(=O)C2=C(C1)OC(N)=C(C#N)C2c1cn(-c2ccccc2)nc1-c1ccccc1 (centres undefined)	RGS4 pot -11 | RGS4 act valid inactive | M3R Ca counter inactive
Clc1ccc(Nc2ccc(NCc3ccccc3)nn2)cc1	RGS4 pot -7.57 | RGS4 act valid inactive | M3R Ca counter inactive
COc1ccccc1CN1CCN(S(=O)(=O)c2ccccc2)CC1	none
Cc1ccc(-n2c(SCC(N)=O)nnc2-c2ccccn2)cc1	none
CN1CCN(c2nc3c(c(=O)n(C)c(=O)n3C)n2Cc2cccc3ccccc23)CC1	none
Cc1ccc(C)c(OCC(=O)N2CCc3ccccc3C2)c1	RGS4 pot -7.7 | RGS4 act valid 56.5 | M3R Ca counter 83.8
COC(=O)c1cc(OC)c(OC)cc1NC(=S)NC(=O)c1ccco1	none
Cc1ccccc1C1c2[nH]c3ccccc3c2CCN1CCCn1cccn1 (centres undefined)	RGS4 pot -7.74 | RGS4 act valid 93.0 | M3R Ca counter 90.8
CN1CCc2c(sc(NC(=O)Cc3ccccc3)c2C(N)=O)C1	none
CCOC(=O)C1=C(C)N2C(=C(C#N)[C@@H]1c1ccc(C(=O)OC)cc1)SC[C@@]2(O)C(C)(C)C	RGS4 pot -9.1 | RGS4 act valid 59 | M3R Ca counter inactive
COc1ccc(NC(=O)/C(=C\c2cccnc2)NC(=O)c2cccs2)cc1	none
O=C(NCc1ccc2c(c1)OCO2)c1ccc(C2SCC(=O)N2Cc2ccco2)cc1 (centres undefined)	RGS4 pot -7.7 | RGS4 act valid 71 | M3R Ca counter 84
CN(C)CCCOC(=O)C1c2ccccc2Oc2ccccc21	RGS4 pot -8.5 | RGS4 act valid 92 | M3R Ca counter 91
CNC(=O)c1cc2cc(OC)ccc2oc1=O	none
CC1CCCN(CCCCOc2cccc(Br)c2)C1 (centres undefined)	RGS4 pot -7.5 | RGS4 act valid 92 | M3R Ca counter 64
CCOC(=O)Cc1csc(NC(=O)CCc2ccccc2)n1	none
N#CC1=C(N)OC2=C(C(=O)CCC2)C1c1ccccc1 (centres undefined)	none
Cc1ccc(-c2csc(N/N=C/c3ccco3)n2)cc1	none
COc1ccc2c(c1)OC(c1ccccc1)(C(F)(F)F)NC2=O (centres undefined)	none
Cc1ccccc1Cc1c(C)nc2nc(SCC(=O)NCCCN3CCCCC3)nn2c1C	RGS4 pot -9.55 | RGS4 act valid 74.5 | M3R Ca counter 43.3
O=C(Nc1ccc(Cl)c(Cl)c1)Nc1cc(S(=O)(=O)N2CCOCC2)ccc1N1CCCC1	RGS4 pot -9.2 | RGS4 act valid 72 | M3R Ca counter 27
Clc1ccc(OCCCCCN2CCCC2)c(Br)c1	RGS4 pot -8 | RGS4 act valid 89 | M3R Ca counter 84

Bioassay records (PubChem BioAssay)
